From PubChem
CSN inh = blocks human CSN-mediated cullin deneddylation; 0.38% of 360,000 active; Q92905; Purified CSN, SCF-Nedd8-OG deneddylation, fluorescence polarization; inhibition, % at 12.5 µM;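 active = pattern-corrected inhibition above about 35%, with an unprinted fluorescence ratio check between 0.5 and 1.5, limit read from the data, passing the limit was not always enough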;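 note: 0% = enzyme with substrate and 100% = substrate without enzyme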
Target sequence (Q92905 whole entry, looked up, one chain of several): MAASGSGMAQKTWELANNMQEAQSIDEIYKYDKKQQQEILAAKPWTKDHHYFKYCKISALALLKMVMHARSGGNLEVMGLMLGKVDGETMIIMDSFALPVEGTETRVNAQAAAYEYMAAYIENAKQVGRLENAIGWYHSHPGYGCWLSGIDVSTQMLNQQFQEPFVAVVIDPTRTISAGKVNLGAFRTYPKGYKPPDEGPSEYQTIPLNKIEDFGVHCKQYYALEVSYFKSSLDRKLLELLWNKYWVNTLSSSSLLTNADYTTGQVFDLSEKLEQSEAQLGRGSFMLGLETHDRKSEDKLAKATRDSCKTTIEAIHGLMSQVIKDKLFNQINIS
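assay system = purified human Csn5 enzyme expressed in HEK293T cells | amount = 0.24 nM enzyme | buffer or medium = Tris/NaCl/DTT buffer, pH 7.5 | reagent = 10 nM SCFSkp2-Nedd8OG | compound = one concentration, 12.5 µM, 0.25% DMSO | times = 90 min reaction at room temperature | signal = FP | read-out basis = % inhibition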
SUMO1 PPI mod = alters human SUMO1 binding to SIM partners. inhibition, % at 20 µM. 0.33% of 360,000 active. P63165. SUMO1 binding to a labelled peptide, TR-FRET, 1 h; in the data active = inhibition above about 37%
Target sequence (P63165 whole entry, looked up): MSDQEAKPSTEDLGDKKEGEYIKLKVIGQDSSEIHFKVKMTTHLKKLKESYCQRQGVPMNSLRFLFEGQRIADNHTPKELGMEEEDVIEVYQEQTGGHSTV
Scp-1 inhibitor = inhibitors of human Scp-1 phosphatase | Q9GZU7 | Recombinant Scp1, phosphopeptide, malachite green phosphate absorbance | inhibition, % at 20 µM | 0.88% of 340,000 active | AID 493091;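 active = inhibition above about 50% at 20 µM, limit read from the data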;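 note: plate controls were DMSO wells with enzyme for no effect and wells lacking enzyme for full effect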
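Times: enzyme reaction 45 min at room temperature, colour 5 min, stabilisation 30 min. Material: SCP-1 catalytic fragment, aa 76-261. Medium: Acidic Tris acetate buffer with magnesium and detergent. Signal: colorimetric free-phosphate detection, absorbance 630 nm. Read-out basis: % inhibition of SCP-1 phosphate liberation. Reagent: Phosphorylated 17-residue peptide substrate.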
LMPTP block = LMPTP (human) inhibition. 0.22% of 360,000 active. recombinant LMPTP-A, OMFP fluorogenic substrate, fluorescence intensity. inhibition, % at 20 µM. P24666;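 active = compounds that cut the enzyme signal by at least half of the control window in the single-dose screen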;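 note: plate controls were DMSO wells with enzyme plus substrate for no effect and substrate without enzyme for full effect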
Target sequence (P24666 whole entry, looked up): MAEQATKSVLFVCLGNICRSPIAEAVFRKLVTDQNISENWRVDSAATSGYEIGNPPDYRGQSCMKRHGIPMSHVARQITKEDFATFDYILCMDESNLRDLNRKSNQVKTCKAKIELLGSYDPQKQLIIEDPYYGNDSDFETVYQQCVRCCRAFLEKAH
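Assay system: LMPTP-A enzyme. Input: 0.625 nM LMPTP-A final. Probe or stimulus: 400 µM OMFP. Compound dosing: single 20 µM dose. Schedule: 50 min dark incubation at room temperature. Detection: fluorescence intensity of OMFP turnover product. Read-out: percent inhibition versus substrate-only and uninhibited controls. Benchmarks: no-enzyme low control, uninhibited high control.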
STEP block = blocks human striatal-enriched tyrosine phosphatase | P54829 | recombinant STEP, OMFP fluorogenic substrate, fluorescence | inhibition, % at 20 µM | 0.25% of 360,000 active;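 active = inhibition at 20 µM, scaled per plate between control wells, above about 37%, limit read from the data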;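 note: 0% = DMSO with enzyme and substrate and 100% = substrate only without enzyme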
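Assay system: isolated STEP enzyme. Buffer or medium: pH 6.0 Bis-Tris with DTT and Tween 20. Also added: fluorogenic phosphatase substrate OMFP at 25 µM final. Dosing: 20 µM, 1% DMSO. Timing: 20 min reaction, room temperature, in the dark. Measured by: fluorescence intensity, excitation 480 nm, emission 540 nm. Evaluation: normalized % inhibition.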
DNMT1 inh = blocks human DNA methyltransferase DNMT1; DNMT1 molecular beacon, Hinp1I cleavage, fluorescence; inhibition (reported as % activation of signal), % at 10 µM; 0.83% of 360,000 active; in the data active = inhibition above about 50%
Beacon interf DR = beacon fluorescence artifact, dose response counter-screen | IC50, µM | 200 tested, under 10 active | AID 602382 | shares compounds with DNMT1 inh | molecular beacon fluorescence, spectral interference counter-screen; call rule not given here
DNMT1 inh conf = confirmation of human DNMT1 inhibitors. shares compounds with DNMT1 inh. DNMT1 molecular beacon HinP1I cleavage, fluorescence. inhibition, % at 10 µM. 8% of 2,300 active;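 active = average inhibition of at least 30% in the single-concentration confirmation test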
DNMT1 interf = shows spectral interference in the DNMT1 beacon assay. shares compounds with DNMT1 inh. DNMT1 molecular beacon spectral interference counterscreen, fluorescence 485/520. activation (fluorescence interference), % at 10 µM. 1% of 2,300 active;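 active = activation of at least 30% at 10 µM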;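 note: DNMT1 catalytic domain with a HinP1I cleavage step and a FAM/dabcyl DNA beacon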
Starred values were filed as active, the others as inactive; . = not tested or not shown. The list is not random: actives were taken first. Their share in the collection is about 2%.

SMILES | CSN inh | SUMO1 PPI mod | Scp-1 inhibitor | LMPTP block | STEP block | DNMT1 inh | DNMT1 inh conf | DNMT1 interf | others
CCC(C(=O)OCC(=O)Nc1cccc(C(C)=O)c1)c1ccccc1 (stereo not drawn) | -3 | 0 | -9 | -1 | -1 | -4 | . | .
CCOC(=O)N1CCC(N2CCCC(C(=O)c3cccc(OC(C)C)c3)C2)CC1 (stereo not drawn) | 2 | -5 | 1 | -1 | -2 | 1 | . | .
O=C(NC1CCCC1)c1ccc2nc[nH]c2c1 | 1 | -1 | -2 | -2 | -3 | -6 | . | .
O=C(Cn1c2ccccc2c(=O)c2cc([N+](=O)[O-])ccc21)Nc1ccccc1Cl | 11 | -12 | 36 | 18 | 8 | 56* | 4 | -5
CC1(C)Cc2c(C#N)c(NCCCO)nc(-c3ccccc3)c2CO1 | 0 | 1 | -9 | 2 | -5 | 66* | -1 | 4
O=C(N/N=C/c1cccc(OC(=O)c2ccc3c(c2)OCO3)c1)c1cncc(Br)c1 | 2 | -3 | -2 | -1 | 2 | 3 | . | .
Cc1ccccc1OCc1nnc(SCC(=O)Nc2ccc3nc(SCC(=O)Nc4ccccc4)sc3c2)n1C | 4 | 2 | -1 | 1 | 0 | 56* | 2 | -1
CCCCCCCC(=O)Nc1ccc(C(=O)N/N=C/c2cccc([N+](=O)[O-])c2)cc1 | 4 | 0 | 96* | 0 | 24 | 78* | 5 | 2
C=C/C(C)=C/CC1C(=C)CCC2C(C)(C(=O)O)CCCC12C (stereo not drawn) | 34 | 16 | 4 | 0 | 0 | 81* | 11 | -4
O=c1oc(/C=C/c2ccco2)nc2sc3c(c12)CCC3 | 42* | 10 | 11 | 3 | 2 | 108* | 6 | 8
CC1CC=CCC1(CO)CO (stereo not drawn) | -1 | 0 | 2 | 2 | 1 | -4 | . | .
CN(C)CCOc1nc(-c2ccccc2)nc2c1oc1ccccc12 | 2 | 0 | 3 | -5 | -6 | 65* | 57* | 2 | Beacon interf DR=>99
CC(C)(C)N1CC23CCC(C[C@@H]2C1=O)O3 (stereo partly drawn) | 4 | 3 | -5 | -1 | 0 | 7 | . | .
COc1ccc(C(=O)N/N=C/c2cc(Br)ccc2O)cc1OC | 21 | -22 | -7 | 1 | -2 | 3 | . | .
Cc1cc(C)c(S(=O)(=O)c2ccccc2)c(OC(=O)c2c(F)cccc2F)n1 | 4 | 12 | -11 | 0 | 2 | 3 | . | .
Cc1cc2cc(CNC(=O)Cc3ccc([N+](=O)[O-])cc3)ccc2n1C | -7 | -17 | -6 | 17 | 1 | 56* | 1 | 8
C[C@H](CO)N1C[C@H](C)[C@@H](CN(C)Cc2ccc(Cl)c(Cl)c2)Oc2c(NC(=O)Cc3ccccc3)cccc2C1=O | -1 | 11 | 0 | 1 | 0 | -7 | . | .
Cc1cccc(C)c1OCc1nc2ccccc2c(=O)n1/N=C/c1ccc(OCC(=O)O)cc1 | -4 | -1 | 3 | -1 | -2 | -6 | . | .
COCC1CCN(Cc2cn[nH]c2-c2ccc(OC)c(F)c2)C1 (stereo not drawn) | -4 | -1 | -11 | -2 | 0 | 9 | . | .
CC(=O)Nc1ccc(S(=O)(=O)Nc2nc3ccccc3nc2Nc2ccc(C(=O)O)c(O)c2)cc1 | 52 | 57* | 87* | 8 | 12 | 77* | 4 | 13
CN(C)c1ccc(-c2ccnc3c2CC(C)(C(=O)NCC2CCOCC2)O3)cc1 (stereo not drawn) | -2 | -3 | . | -1 | -2 | 59* | 2 | 3
O=C1c2c(O)cccc2C(C2OC(CO)[C@@H](O)[C@H](O)[C@H]2O)c2cc(CO)cc(O)c21 (stereo partly drawn) | 5 | -22 | -2 | 2 | 0 | -5 | . | .
COc1ccc(NS(=O)(=O)c2cccc(C(=O)N/N=C/c3ccc4c(c3)OCCO4)c2)cc1 | -4 | 4 | -4 | -1 | -3 | 60* | 4 | 1
Cc1ccc(CNC(=O)C2CCCN(S(=O)(=O)c3c(C)noc3/C=C/N(C)C)C2)cc1 (stereo not drawn) | -2 | -5 | -9 | 2 | 2 | 0 | . | .
O=C(Nc1ccncc1)C1CCCN(S(=O)(=O)c2cccc3cccnc23)C1 (stereo not drawn) | -4 | 4 | 10 | -1 | -3 | 1 | . | .
SMILES | CSN inh | SUMO1 PPI mod | Scp-1 inhibitor | LMPTP block | STEP block | DNMT1 inh | DNMT1 inh conf | DNMT1 interf | others
Cc1ccc(C(=O)Nc2cccc(C(F)(F)F)c2)cc1NC(=O)c1[nH]cnc1C(N)=O | 5 | 9 | -3 | -1 | 0 | 56* | 3 | -1
O=C(Cn1cncc1-c1ccc([N+](=O)[O-])cc1)Nc1cccc2ccccc12 | -7 | -14 | 13 | 6 | 2 | 50* | 7 | -3
CCN(CC)c1ccc(S(=O)(=O)N2CCOCC2)cc1NC(=O)CN1CCN(Cc2ccccc2)CC1 | 0 | 3 | -9 | -1 | 3 | 58* | 0 | 4
COC(=O)c1ccc(N2CCS(=O)(=O)CC2)cc1 | -5 | 3 | 7 | 0 | -5 | 59* | 2 | 4
Cc1ccc(-c2[nH]ncc2/C=N/n2c(COc3ccccc3)nc3ccccc3c2=O)cc1 | -13 | -1 | -8 | 1 | -1 | 67* | 3 | 5
Cc1ccc(C(=O)OCC(=O)N2C(C)CCCC2C)cc1S(=O)(=O)N1CCOCC1 (stereo not drawn) | 3 | 2 | 3 | 0 | 1 | 5 | . | .
N#Cc1ccccc1S(=O)(=O)NC(=O)[C@H]1O[C@@H](n2cnc3c(N)ncnc32)[C@H](O)[C@@H]1O | 0 | 2 | . | -2 | -1 | 84* | 4 | -1
C/C(=N\Nc1nncc2ccccc12)c1ccc(O)cc1 | -4 | -4 | -1 | 1 | 0 | -1 | . | .
CCCCCCCCc1nnc(NC(=O)c2ccco2)s1 | 1 | 0 | 22 | 4 | 3 | 113* | 59* | 4 | Beacon interf DR=>99
COc1cc(OC)cc(C(=O)NNC(=O)C(=O)Nc2cc(OC)c(Cl)cc2OC)c1 | 1 | 5 | 0 | -1 | 0 | 8 | . | .
COc1ccc(C(=O)Nc2ccccc2C(=O)Nc2cccc(C)n2)cc1 | -5 | 1 | 8 | 0 | -1 | 83* | 15 | 4
CC(C)=CCC1=C(OCC(=O)O)C(=O)c2ccccc2C1=O | 12 | 27 | -4 | 6 | 8 | 71* | -4 | 1
CCn1c(CNC(=O)c2ccco2)nnc1SCC(=O)Nc1cc(F)ccc1C | 4 | 1 | -6 | -2 | -2 | 2 | . | .
O=C(CSc1cccc[n+]1[O-])Nc1cc([N+](=O)[O-])ccc1Cl | 4 | -23 | -3 | -2 | -2 | 6 | . | .
C/C=C/C=C/C(=O)N1CC2(CC(c3cccc(NC(=O)CCCCC)c3)=NO2)C[C@H]1C(N)=O (stereo partly drawn) | -2 | 2 | 3 | 0 | -2 | 66* | 5 | 1
